Laboratory results reported in ChEMBL document CHEMBL5724801, “EUbOPEN Chemogenomics Library - Multiplex” (2024).
Several values for one entry are separate records, joined by “and”; a condition that tells them apart may be missing. Equal entries are not always repeated.

Test system: U2OS
Assay: Multiplex assay against U2OS
Format: toxicity, cell-based
Details: human
How it was run: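 At seeding, live cells were stained with Hoechst33342, BioTracker Green Microtubule Cytoskeleton Dye, MitoTracker Red and Annexin V Alexa Fluor 680. After compound addition they were imaged on a CQ1 microscope at 37°C and 5% CO2, and CellPathfinder machine-learning gating sorted them into Hoechst high-intensity objects or normal cells, with normal cells further split into healthy, pyknosed or fragmented nuclei and pyknosed cells into mitotic or apoptotic. Tubulin, mitochondrial-mass and membrane-permeability phenotypes are given as per cents of cells with healthy nuclei.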

[1] = 12 h, 1 µM, compound concentration 1 uM
[2] = 12 h, 10 µM, compound concentration 10 uM
[3] = 24 h, 1 µM, compound concentration 1 uM
[4] = 24 h, 10 µM, compound concentration 10 uM
[5] = 48 h, 1 µM, compound concentration 1 uM
[6] = 48 h, 10 µM, compound concentration 10 uM

SMILES: Cc1cc(C)c(NC(=O)C2CC3CCC2C3)c(C)c1 (centres undefined)
- Population Apoptotic (%) [1]: 35.29%
- Population Fragmented Nuclei (%) [1]: 2.08% and 2.72%
- Population Healthy Nuclei (%) [1]: 89.09% and 88.04%
- Population Hoechst High Intensity Objects (%) [1]: 0%
- Population Membrane Permeable-Phenotype (%) [1]: 1.75% and 1.23%
- Population Mitochondria Different-Phenotype (%) [1]: 0.29% and 4.94%
- Population Mitotic Cells (%) [1]: 64.71%
- Population Normal (%) [1]: 100%
- Population Pyknosed Nuclei (%) [1]: 8.83% and 9.24%
- Population Tubulin-Different-Phenotype (%) [1]: 2.04% and 0%
- Total Cell Count [1]: 385 and 184
- Population Apoptotic (%) [2]: 50% and 36%
- Population Fragmented Nuclei (%) [2]: 2.53% and 4.4%
- Population Healthy Nuclei (%) [2]: 88.71% and 79.87%
- Population Hoechst High Intensity Objects (%) [2]: 0%
- Population Membrane Permeable-Phenotype (%) [2]: 1.56% and 2.36%
- Population Mitochondria Different-Phenotype (%) [2]: 0.26% and 8.66%
- Population Mitotic Cells (%) [2]: 50% and 64%
- Population Normal (%) [2]: 100%
- Population Pyknosed Nuclei (%) [2]: 8.76% and 15.72%
- Population Tubulin-Different-Phenotype (%) [2]: 0.52% and 1.57%
- Total Cell Count [2]: 434 and 159
- Population Apoptotic (%) [3]: 42.86% and 36%
- Population Fragmented Nuclei (%) [3]: 2.11% and 1.27%
- Population Healthy Nuclei (%) [3]: 84.48% and 88.19%
- Population Hoechst High Intensity Objects (%) [3]: 0.19% and 0%
- Population Membrane Permeable-Phenotype (%) [3]: 1.36% and 1.91%
- Population Mitochondria Different-Phenotype (%) [3]: 0.23% and 2.39%
- Population Mitotic Cells (%) [3]: 57.14% and 64%
- Population Normal (%) [3]: 99.81% and 100%
- Population Pyknosed Nuclei (%) [3]: 13.41% and 10.55%
- Population Tubulin-Different-Phenotype (%) [3]: 0.91% and 0%
- Total Cell Count [3]: 523 and 237
- Population Apoptotic (%) [4]: 34.38% and 46.43%
- Population Fragmented Nuclei (%) [4]: 2.9% and 2.49%
- Population Healthy Nuclei (%) [4]: 86.2% and 83.58%
- Population Hoechst High Intensity Objects (%) [4]: 0.17% and 0%
- Population Membrane Permeable-Phenotype (%) [4]: 1.19%
- Population Mitochondria Different-Phenotype (%) [4]: 0.4% and 3.57%
- Population Mitotic Cells (%) [4]: 65.62% and 53.57%
- Population Normal (%) [4]: 99.83% and 100%
- Population Pyknosed Nuclei (%) [4]: 10.9% and 13.93%
- Population Tubulin-Different-Phenotype (%) [4]: 0.79% and 2.38%
- Total Cell Count [4]: 588 and 201
- Population Apoptotic (%) [5]: 45% and 48.57%
- Population Fragmented Nuclei (%) [5]: 2.82% and 2%
- Population Healthy Nuclei (%) [5]: 88.83% and 89.25%
- Population Hoechst High Intensity Objects (%) [5]: 0%
- Population Membrane Permeable-Phenotype (%) [5]: 2% and 1.96%
- Population Mitochondria Different-Phenotype (%) [5]: 0.12% and 3.08%
- Population Mitotic Cells (%) [5]: 55% and 51.43%
- Population Normal (%) [5]: 100%
- Population Pyknosed Nuclei (%) [5]: 8.35% and 8.75%
- Population Tubulin-Different-Phenotype (%) [5]: 1.53% and 0.28%
- Total Cell Count [5]: 958 and 400
- Population Apoptotic (%) [6]: 38.02% and 53.12%
- Population Fragmented Nuclei (%) [6]: 3.32% and 3.75%
- Population Healthy Nuclei (%) [6]: 86.1% and 87.03%
- Population Hoechst High Intensity Objects (%) [6]: 0%
- Population Membrane Permeable-Phenotype (%) [6]: 1.52% and 2.32%
- Population Mitochondria Different-Phenotype (%) [6]: 0.1% and 3.97%
- Population Mitotic Cells (%) [6]: 61.98% and 46.88%
- Population Normal (%) [6]: 100%
- Population Pyknosed Nuclei (%) [6]: 10.58% and 9.22%
- Population Tubulin-Different-Phenotype (%) [6]: 1.22% and 1.99%

SMILES: Cc1[nH]nc2ccc(-c3cncc(OCC(N)Cc4c[nH]c5ccccc45)c3)cc12 (centres undefined)
- Population Apoptotic (%) [1]: 44.72% and 48.45%
- Population Fragmented Nuclei (%) [1]: 8.59% and 11.33%
- Population Healthy Nuclei (%) [1]: 46.81% and 24%
- Population Hoechst High Intensity Objects (%) [1]: 0%
- Population Membrane Permeable-Phenotype (%) [1]: 2.37% and 0%
- Population Mitotic Cells (%) [1]: 55.28% and 51.55%
- Population Normal (%) [1]: 100%
- Population Pyknosed Nuclei (%) [1]: 44.6% and 64.67%
- Population Tubulin-Different-Phenotype (%) [1]: 4.73% and 0%
- Total Cell Count [1]: 361 and 150
- Population Apoptotic (%) [2]: 65.77% and 68.92%
- Population Fragmented Nuclei (%) [2]: 11.37% and 8.4%
- Population Healthy Nuclei (%) [2]: 2.49% and 6.87%
- Population Hoechst High Intensity Objects (%) [2]: 0%
- Population Membrane Permeable-Phenotype (%) [2]: 0% and 22.22%
- Population Mitochondria Different-Phenotype (%) [2]: 35.71% and 55.56%
- Population Mitotic Cells (%) [2]: 34.23% and 31.08%
- Population Normal (%) [2]: 100%
- Population Pyknosed Nuclei (%) [2]: 86.15% and 84.73%
- Population Tubulin-Different-Phenotype (%) [2]: 42.86% and 33.33%
- Total Cell Count [2]: 563 and 262
- Population Apoptotic (%) [3]: 64.71% and 80.2%
- Population Fragmented Nuclei (%) [3]: 9.73% and 13.51%
- Population Healthy Nuclei (%) [3]: 38.6% and 18.24%
- Population Hoechst High Intensity Objects (%) [3]: 0%
- Population Membrane Permeable-Phenotype (%) [3]: 3.15% and 3.7%
- Population Mitotic Cells (%) [3]: 35.29% and 19.8%
- Population Normal (%) [3]: 100%
- Population Pyknosed Nuclei (%) [3]: 51.67% and 68.24%
- Population Tubulin-Different-Phenotype (%) [3]: 2.36% and 7.41%
- Total Cell Count [3]: 329 and 148
- Population Apoptotic (%) [4]: 93.93% and 93.15%
- Population Fragmented Nuclei (%) [4]: 7.63% and 5.95%
- Population Healthy Nuclei (%) [4]: 4.33% and 7.14%
- Population Hoechst High Intensity Objects (%) [4]: 0%
- Population Mitochondria Different-Phenotype (%) [4]: 17.65% and 50%
- Population Mitotic Cells (%) [4]: 6.07% and 6.85%
- Population Normal (%) [4]: 100%
- Population Pyknosed Nuclei (%) [4]: 88.04% and 86.9%
- Population Tubulin-Different-Phenotype (%) [4]: 35.29% and 16.67%
- Total Cell Count [4]: 393 and 168
- Population Apoptotic (%) [5]: 73.68% and 85.57%
- Population Fragmented Nuclei (%) [5]: 8.46% and 13.19%
- Population Healthy Nuclei (%) [5]: 34.14% and 19.44%
- Population Hoechst High Intensity Objects (%) [5]: 0%
- Population Mitochondria Different-Phenotype (%) [5]: 1.77% and 10.71%
- Population Mitotic Cells (%) [5]: 26.32% and 14.43%
- Population Normal (%) [5]: 100%
- Population Pyknosed Nuclei (%) [5]: 57.4% and 67.36%
- Population Tubulin-Different-Phenotype (%) [5]: 5.31% and 0%
- Total Cell Count [5]: 331 and 144
- Population Apoptotic (%) [6]: 96.14% and 98.84%
- Population Fragmented Nuclei (%) [6]: 9.73% and 10.67%
- Population Healthy Nuclei (%) [6]: 29.2% and 32%
- Population Hoechst High Intensity Objects (%) [6]: 0%
- Population Membrane Permeable-Phenotype (%) [6]: 12.12% and 29.17%
- Population Mitochondria Different-Phenotype (%) [6]: 23.23% and 35.42%
- Population Mitotic Cells (%) [6]: 3.86% and 1.16%
- Population Normal (%) [6]: 100%
- Population Pyknosed Nuclei (%) [6]: 61.06% and 57.33%
- Population Tubulin-Different-Phenotype (%) [6]: 14.14% and 16.67%
- Total Cell Count [6]: 339 and 150

SMILES: Cn1ncnc1COc1nn2c(-c3cc(F)ccc3F)nnc2cc1C(C)(C)C
- Population Apoptotic (%) [1]: 55.26% and 53.85%
- Population Fragmented Nuclei (%) [1]: 0.89% and 4.24%
- Population Healthy Nuclei (%) [1]: 90.6% and 80%
- Population Hoechst High Intensity Objects (%) [1]: 0%
- Population Mitochondria Different-Phenotype (%) [1]: 0% and 7.58%
- Population Mitotic Cells (%) [1]: 44.74% and 46.15%
- Population Normal (%) [1]: 100%
- Population Pyknosed Nuclei (%) [1]: 8.5% and 15.76%
- Population Tubulin-Different-Phenotype (%) [1]: 1.23% and 0.76%
- Total Cell Count [1]: 447 and 165
- Population Apoptotic (%) [2]: 36.84% and 41.18%
- Population Fragmented Nuclei (%) [2]: 1.2% and 0.65%
- Population Healthy Nuclei (%) [2]: 87.43% and 88.24%
- Population Hoechst High Intensity Objects (%) [2]: 0%
- Population Mitotic Cells (%) [2]: 63.16% and 58.82%
- Population Normal (%) [2]: 100%
- Population Pyknosed Nuclei (%) [2]: 11.38% and 11.11%
- Population Tubulin-Different-Phenotype (%) [2]: 1.71% and 1.48%
- Total Cell Count [2]: 334 and 153
- Population Apoptotic (%) [3]: 33.9% and 52.63%
- Population Fragmented Nuclei (%) [3]: 0.96% and 3.02%
- Population Healthy Nuclei (%) [3]: 89.63% and 77.89%
- Population Hoechst High Intensity Objects (%) [3]: 0%
- Population Mitochondria Different-Phenotype (%) [3]: 0% and 7.74%
- Population Mitotic Cells (%) [3]: 66.1% and 47.37%
- Population Normal (%) [3]: 100%
- Population Pyknosed Nuclei (%) [3]: 9.41% and 19.1%
- Population Tubulin-Different-Phenotype (%) [3]: 0.53% and 0.65%
- Population Apoptotic (%) [4]: 30.77% and 47.83%
- Population Fragmented Nuclei (%) [4]: 1.81% and 3.66%
- Population Healthy Nuclei (%) [4]: 86.39% and 84.29%
- Population Hoechst High Intensity Objects (%) [4]: 0% and 0.52%
- Population Mitochondria Different-Phenotype (%) [4]: 0% and 3.73%
- Population Mitotic Cells (%) [4]: 69.23% and 52.17%
- Population Normal (%) [4]: 100% and 99.48%
- Population Pyknosed Nuclei (%) [4]: 11.79% and 12.04%
- Population Tubulin-Different-Phenotype (%) [4]: 2.62% and 1.24%
- Total Cell Count [4]: 441 and 192
- Population Apoptotic (%) [5]: 43.96% and 63.41%
- Population Fragmented Nuclei (%) [5]: 3.06% and 2.48%
- Population Healthy Nuclei (%) [5]: 88.51% and 84.83%
- Population Hoechst High Intensity Objects (%) [5]: 0% and 0.31%
- Population Mitochondria Different-Phenotype (%) [5]: 0% and 6.93%
- Population Mitotic Cells (%) [5]: 56.04% and 36.59%
- Population Normal (%) [5]: 100% and 99.69%
- Population Pyknosed Nuclei (%) [5]: 8.43% and 12.69%
- Population Tubulin-Different-Phenotype (%) [5]: 1.05% and 0.73%
- Population Apoptotic (%) [6]: 56.04% and 51.22%
- Population Fragmented Nuclei (%) [6]: 2.31% and 1.96%
- Population Healthy Nuclei (%) [6]: 87.15% and 84.64%
- Population Hoechst High Intensity Objects (%) [6]: 0%
- Population Mitochondria Different-Phenotype (%) [6]: 0.13% and 5.41%
- Population Mitotic Cells (%) [6]: 43.96% and 48.78%
- Population Normal (%) [6]: 100%
- Population Pyknosed Nuclei (%) [6]: 10.53% and 13.4%
- Population Tubulin-Different-Phenotype (%) [6]: 1.86% and 1.54%
- Total Cell Count [6]: 864 and 306
